# Experimental data as given in ChEMBL document CHEMBL1137744, “Parallel synthesis, molecular modelling and further structure-activity relationship studies of new acylthiocarbamates as potent non-nucleoside HIV-1 reverse transcriptase inhibitors” (Eur J Med Chem, 2009).
# Calls of active or inactive are those of the source. The calls are words filed in the database; no cut-off is given here.
# Key:
# [1] = system: Human immunodeficiency virus 1; test: Antiviral activity against HIV1 3B infected in human MT4 cells assessed as inhibition of virus-induced cytopathogenicity by MTT assay; type: functional, organism-based; conditions: Human immunodeficiency virus 1, 3B
# In short: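 MT-4 cells infected with HIV-1 and read by MTT viability. EC50 is the concentration giving 50% protection of cells from virus-induced cytopathogenicity. Values are means of three separate experiments, with variation among triplicate samples under 10%.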
# [2] = Cytotoxicity against human MT4 cells by MTT assay; type: cell-based
# In short: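 Uninfected (mock-infected) MT-4 cells were exposed to compound and viability was read by MTT. CC50 is the concentration cutting viability by 50%. Values are means of three separate experiments, with triplicate samples varying by less than 10%.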
# [3] = Selectivity index, ratio of CC50 for human MT4 cells to EC50 for HIV1 3B; type: toxicity, cell-based; conditions: read-out: Ratio CC50/EC50
# In short: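 Computed as CC50/EC50. Both come from MTT readings in MT-4 cells: CC50 is 50% viability loss in mock-infected cells, and EC50 is 50% protection from HIV-1-induced cytopathogenicity. Each is the mean of three experiments.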
# [4] = system: Human immunodeficiency virus 1; test: Antiviral activity against HIV1 3B expressing reverse transcriptase Y181C mutant infected in human MT4 cells assessed as inhibition of virus-induced cytopathogenicity by MTT assay; type: functional, organism-based; conditions: Human immunodeficiency virus 1, 3B
# In short: (§1)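 MT-4 cells infected with HIV-1 carrying the Y181C RT mutation, alongside wild-type virus. EC50 is the concentration giving 50% protection from virus-induced cytopathogenicity, read by MTT. Values are means of three separate experiments run in triplicate. The ratio is EC50(Y181C)/EC50(wt).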
# [5] = system: Human immunodeficiency virus 1; test: Antiviral activity against HIV1 3B expressing reverse transcriptase K103N/Y181C double mutant infected in human MT4 cells assessed as inhibition of virus-induced cytopathogenicity by MTT assay; type: functional, organism-based
# [6] = system: Human immunodeficiency virus 1; test: Ratio of EC50 for HIV1 3B expressing reverse transcriptase Y181C mutant to EC50 for HIV1 3B; type: functional; in short: as §1
Compound,EC50 [1] [µM],CC50 [2] [µM],selectivity ratio [3],EC50 [4] [µM],Activity [5],Ratio EC50 [6]
Cc1ccc(N(C(=O)c2ccc(Cl)c([N+](=O)[O-])c2)C(=S)OCCN2C(=O)c3ccccc3C2=O)cc1,0.06,47,783,–,–,–
CC(CN1C(=O)c2ccccc2C1=O)OC(=S)N(C(=O)c1cccc([N+](=O)[O-])c1)c1ccc(Cl)cc1 (racemic),0.7,31,44.3,–,–,–
O=C1c2ccccc2C(=O)N1CCOC(=S)N(C(=O)c1ccc(Cl)cc1)c1ccc(Cl)cc1,0.025,–,–,–,–,–
Cc1ccc(N(C(=O)c2c(Cl)cccc2Cl)C(=S)OCCN2C(=O)c3ccccc3C2=O)cc1,9,22,2.4,–,–,–
O=C1c2ccccc2C(=O)N1CCOC(=S)N(C(=O)c1ccc(Cl)nc1)c1ccc(Cl)cc1,0.006,–,–,–,–,–
O=C1c2ccccc2C(=O)N1CCOC(=S)N(C(=O)c1ccc(Cl)c(Cl)c1)c1ccccc1,0.5,52,104,–,–,–
Cc1ccc(N(C(=O)c2ccc(Cl)cc2Cl)C(=S)OCCN2C(=O)c3ccccc3C2=O)cc1,0.3,49,163,–,–,–
O=C1c2ccccc2C(=O)N1CCOC(=S)N(C(=O)c1ccco1)c1ccc(Cl)c(Cl)c1,0.69,100,145,–,–,–
Cc1ccc(N(C(=O)c2ccccc2C)C(=S)OCCN2C(=O)c3ccccc3C2=O)cc1,0.2,> 100,> 500,–,–,–
O=C1c2ccccc2C(=O)N1CCOC(=S)N(C(=O)c1ccccc1)c1ccc(Cl)cc1,0.1,–,–,–,–,–
O=C1c2ccccc2C(=O)N1CCOC(=S)N(C(=O)c1cc(F)cc(F)c1)c1ccc(Cl)cc1,0.007,59,8430,–,–,–
Cc1ccc2c(c1)C(=O)N(CCOC(=S)N(C(=O)c1cccc([N+](=O)[O-])c1)c1ccc(Cl)cc1)C2=O,0.05,> 100,> 2000,–,–,–
O=C1c2ccccc2C(=O)N1CCOC(=S)N(C(=O)c1cccc([N+](=O)[O-])c1)c1c(Cl)cccc1Cl,17,58,3.4,–,–,–
Cc1ccc(N(C(=O)c2cc(F)cc(F)c2)C(=S)OCCN2C(=O)c3ccccc3C2=O)cc1,0.05,54,1080,–,–,–
O=C1c2ccccc2C(=O)N1CCOC(=S)N(C(=O)c1ccc(C(F)(F)F)cc1)c1ccc(Cl)cc1,0.005,10,2000,–,–,–
O=C1c2ccccc2C(=O)N1CCOC(=S)N(C(=O)c1ccco1)c1cc(Cl)cc(Cl)c1,> 100,> 100,–,–,–,–
O=C1c2ccccc2C(=O)N1CCOC(=S)N(C(=O)c1c(F)cccc1F)c1ccc(Cl)cc1,0.02,39,1950,–,–,–
O=C1c2ccccc2C(=O)N1CCCOC(=S)N(C(=O)c1cccc([N+](=O)[O-])c1)c1ccc(Cl)cc1,29,53,1.8,–,–,–
Cc1ccc2c(c1)C(=O)N(CCOC(=S)N(C(=O)c1cccs1)c1ccc(Cl)cc1)C2=O,0.02,> 100,> 5000,–,–,–
Cc1ccc(N(C(=O)c2ccc([N+](=O)[O-])cc2Cl)C(=S)OCCN2C(=O)c3ccccc3C2=O)cc1,0.09,17,189,–,–,–
Cc1ccc(C(=O)N(C(=S)OCCN2C(=O)c3ccccc3C2=O)c2ccc(C)cc2)cc1,0.02,83,4150,–,–,–
O=C1c2ccccc2C(=O)N1CCOC(=S)N(C(=O)c1cc([N+](=O)[O-])ccc1Cl)c1ccc(Cl)cc1,0.07,45,643,–,–,–
Cc1ccc(N(C(=O)c2ccc(F)cc2F)C(=S)OCCN2C(=O)c3ccccc3C2=O)cc1,0.03,20,667,–,–,–
O=C1c2ccccc2C(=O)N1CCOC(=S)N(C(=O)c1ccc(Br)cc1)c1ccc(Br)cc1,0.035,73,2090,–,–,–
O=C1c2ccccc2C(=O)N1CCOC(=S)N(C(=O)c1ccccc1)c1ccccc1,0.4,–,–,–,–,–
O=C1c2ccccc2C(=O)N1CCOC(=S)N(C(=O)c1ccco1)c1ccc(Cl)cc1,0.007,–,–,–,–,–
O=C1Nc2ccc(Cl)cc2[C@@](C#CC2CC2)(C(F)(F)F)O1 [EFAVIRENZ],–,–,–,0.01,inactive,–
O=C1c2ccccc2C(=O)N1COC(=S)N(C(=O)c1cccc([N+](=O)[O-])c1)c1ccc(Cl)cc1,> 100,> 100,–,–,–,–

Compound,EC50 [1] [µM],CC50 [2] [µM],selectivity ratio [3],EC50 [4] [µM],Activity [5],Ratio EC50 [6]
Cc1ccc(N(C(=O)c2ccc([N+](=O)[O-])cc2)C(=S)OCCN2C(=O)c3ccccc3C2=O)cc1,0.03,58,1930,–,–,–
S=C(NCCc1ccccn1)Nc1ccc(Br)cn1 [TROVIRDINE],–,–,3000,1.2,inactive,60
Cc1ccc(N(C(=O)c2ccc(Cl)c(Cl)c2)C(=S)OCCN2C(=O)c3ccccc3C2=O)cc1,0.05,17,340,–,–,–
Cc1ccc(N(C(=O)c2ccc(Br)c(C)c2)C(=S)OCCN2C(=O)c3ccccc3C2=O)cc1,0.05,> 100,> 2000,–,–,–
O=C1c2ccccc2C(=O)N1CCOC(=S)N(C(=O)c1ccc([N+](=O)[O-])cc1Cl)c1ccc(Cl)cc1,0.008,19,2380,–,–,–
O=C1c2ccccc2C(=O)N1CCOC(=S)N(C(=O)c1ccccc1[N+](=O)[O-])c1ccc(Cl)cc1,0.07,21,300,–,–,–
O=C1c2ccccc2C(=O)N1CCOC(=S)N(C(=O)c1ccco1)c1ccc(Cl)cc1Cl,2.6,> 100,> 38,–,–,–
O=C1c2ccccc2C(=O)N1CCOC(=S)N(C(=O)c1ccco1)c1cccc(Cl)c1Cl,> 100,100,–,–,–,–
O=C1c2ccccc2C(=O)N1CCOC(=S)N(C(=O)c1ccc(Cl)cc1Cl)c1ccc(Cl)cc1,0.03,18,600,–,–,–
COc1cccc(OC)c1C(=O)N(C(=S)OCCN1C(=O)c2ccccc2C1=O)c1ccc(C)cc1,22,36,1.6,–,–,–
O=C1c2ccccc2C(=O)N1CCOC(=S)N(C(=O)c1cccc([N+](=O)[O-])c1)c1c(Cl)cc(Cl)cc1Cl,> 20,20,–,–,–,–
Cc1ccc(N(C(=O)c2c(F)cccc2F)C(=S)OCCN2C(=O)c3ccccc3C2=O)cc1,1,65,65,–,–,–
O=C1c2ccccc2C(=O)N1CCOC(=S)N(C(=O)c1ccc(Cl)c([N+](=O)[O-])c1)c1ccccc1,0.35,51,146,–,–,–
O=C1c2ccccc2C(=O)N1CCOC(=S)N(C(=O)c1ccc(Cl)c(Cl)c1)c1ccc(Cl)cc1,0.009,35,3890,–,–,–
Cc1ccc(N(C(=O)c2cccc(Cl)c2Cl)C(=S)OCCN2C(=O)c3ccccc3C2=O)cc1,0.2,35,175,–,–,–
Cc1ccc(N(C(=O)c2ccccc2[N+](=O)[O-])C(=S)OCCN2C(=O)c3ccccc3C2=O)cc1,0.4,100,250,–,–,–
Cc1ccccc1C(=O)N(C(=S)OCCN1C(=O)c2ccccc2C1=O)c1ccc(Cl)cc1,0.04,21,525,–,–,–
O=C1c2ccccc2C(=O)N1CCOC(=S)N(C(=O)c1cccc([N+](=O)[O-])c1)c1ccc(Cl)cc1,0.0015,18,12000,–,–,–
O=C1c2ccccc2C(=O)N1CCOC(=S)N(C(=O)c1cccnc1Cl)c1ccc(Cl)cc1,0.005,–,–,–,–,–
Cc1ccc(N(C(=O)c2cc(F)ccc2F)C(=S)OCCN2C(=O)c3ccccc3C2=O)cc1,0.04,62,1550,–,–,–
Cc1ccc(N(C(=O)c2cccc([N+](=O)[O-])c2)C(=S)OCCN2C(=O)c3ccccc3C2=O)cc1,0.02,100,5000,–,–,–
O=C1c2ccccc2C(=O)N1CCOC(=S)N(C(=O)c1c(Cl)cccc1Cl)c1ccc(Cl)cc1,5.6,20,3.6,–,–,–
Cc1ccc(N(C(=O)c2cccc(C)c2)C(=S)OCCN2C(=O)c3ccccc3C2=O)cc1,0.04,> 100,> 2500,–,–,–
O=C1c2ccccc2C(=O)N1CCOC(=S)N(C(=O)c1cccc2ccccc12)c1ccc(Cl)cc1,0.03,6,200,–,–,–
COc1cccc(OC)c1C(=O)N(C(=S)OCCN1C(=O)c2ccccc2C1=O)c1ccc(Cl)cc1,0.4,69,172,–,–,–
CCCCCOc1ccc(C(=O)N(C(=S)OCCN2C(=O)c3ccccc3C2=O)c2ccc(F)cc2)cc1,8.5,> 100,> 11.8,–,–,–
O=C1c2ccccc2C(=O)N1CCOC(=S)N(C(=O)c1cccs1)c1ccc(Cl)cc1,0.008,–,–,–,–,–
